In PMC10433104 (Journal of medicinal chemistry, 2023):

target: PDE4D7-S129D (PDE4D*) (Homo sapiens, UniProt Q08499, S190D); assay: PDE4 enzyme inhibition assay; format: biochemical; conditions: ratio of IC50 for PDE4B* over that for PDE4D*
Outline: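 Mutationally activated dimeric enzymes were used: PDE4D7-S129D (PDE4D*) and PDE4B1-S133D (PDE4B*). PDE4B served as the comparator for the PDE4 subtypes. Activity was read with a real-time coupled enzyme assay rather than a fluorescein-labelled cAMP substrate. An IC50 was obtained against each enzyme, and selectivity was taken as PDE4B* IC50 divided by PDE4D* IC50 (B/D ratio).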

PDE4D7-S129D (PDE4D*), sequence (Q08499 1-748 isoform Q08499-11 S129D, species assumed): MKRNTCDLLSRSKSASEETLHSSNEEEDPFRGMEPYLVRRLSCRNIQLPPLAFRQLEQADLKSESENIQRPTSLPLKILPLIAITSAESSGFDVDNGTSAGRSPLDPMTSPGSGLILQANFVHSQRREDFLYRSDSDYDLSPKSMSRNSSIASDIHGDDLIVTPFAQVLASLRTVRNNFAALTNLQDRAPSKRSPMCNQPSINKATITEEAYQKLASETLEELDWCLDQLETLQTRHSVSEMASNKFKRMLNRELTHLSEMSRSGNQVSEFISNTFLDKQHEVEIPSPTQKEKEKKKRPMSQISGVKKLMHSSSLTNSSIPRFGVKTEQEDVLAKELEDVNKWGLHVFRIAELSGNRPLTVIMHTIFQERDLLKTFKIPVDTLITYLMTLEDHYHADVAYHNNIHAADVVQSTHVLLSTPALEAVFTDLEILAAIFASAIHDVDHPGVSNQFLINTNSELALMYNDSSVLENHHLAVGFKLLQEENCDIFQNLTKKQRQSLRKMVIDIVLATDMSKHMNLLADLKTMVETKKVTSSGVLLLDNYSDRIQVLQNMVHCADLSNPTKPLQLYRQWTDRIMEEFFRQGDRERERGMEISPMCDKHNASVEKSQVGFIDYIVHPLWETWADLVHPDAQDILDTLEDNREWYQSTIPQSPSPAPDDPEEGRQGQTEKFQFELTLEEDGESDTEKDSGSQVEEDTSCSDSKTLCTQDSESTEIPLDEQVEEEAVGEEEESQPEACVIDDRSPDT

SMILES | Selectivity B/D
Fc1ccc(Cc2cn[nH]c2)nc1-c1cccc(Cl)c1 [Compound 10, 6-((1H-Pyrazol-4-yl)methyl)-2-(3-chlorophenyl)-3-fluoropyridine] | >13
COc1ccc(Nc2cn[nH]c2)nc1-c1cccc(C(F)(F)F)c1 [Compound 13, 5-Methoxy-N-(1H-pyrazol-4-yl)-6-(3-(trifluoromethyl)phenyl)pyridin-2-amine] | >2
COc1ccc(Oc2cn[nH]c2)nc1-c1cccc(OC(F)F)c1 [Compound 18, 6-((1H-Pyrazol-4-yl)oxy)-2-(3-(difluoromethoxy)phenyl)-3-methoxypyridine] | >6
COc1cccc(-c2nc(Nc3cn[nH]c3)ccc2OC(F)F)c1 [Compound 20, 5-(Difluoromethoxy)-6-(3-methoxyphenyl)-N-(1H-pyrazol-4-yl)pyridin-2-amine] | >15
COc1ccc(Cn2cccn2)nc1-c1cccc(F)c1 [Compound 24, 6-((1H-Pyrazol-1-yl)methyl)-2-(3-fluorophenyl)-3-methoxypyridine] | >2
COc1ccc(Cn2cnc(C(F)(F)F)n2)nc1-c1cccc(OC(F)F)c1 [Compound 31, 2-(3-(Difluoromethoxy)phenyl)-3-methoxy-6-((3-(trifluoromethyl)-1H-1,2,4-triazol-1-yl)methyl)pyridine] | >13
COc1ccc(Cn2cncn2)nc1-c1cccc(OC(F)F)c1 [Compound 32, 6-((1H-1,2,4-Triazol-1-yl)methyl)-2-(3-(difluoromethoxy)phenyl)3-methoxypyridine] | >649
COc1ccc(Cn2ncnn2)nc1-c1cccc(OC(F)F)c1 [Compound 34, 6-((2H-Tetrazol-2-yl)methyl)-2-(3-(difluoromethoxy)phenyl)-3methoxypyridine] | >472
COc1cccc(-c2nc(COc3cn[nH]c3)ccc2OC(F)F)c1 [Compound 40, 6-(((1H-Pyrazol-4-yl)oxy)methyl)-3-(difluoromethoxy)-2-(3methoxyphenyl)pyridine] | >27
COc1cccc(-c2nc(Cn3cnc(C(F)(F)F)n3)ccc2OC(F)F)c1 [Compound 44, 3-(Difluoromethoxy)-2-(3-methoxyphenyl)-6-((3-(trifluoromethyl)-1H-1,2,4-triazol-1-yl)methyl)pyridine] | >13
COc1cccc(-c2nc(Cn3cncn3)ccc2OC(F)F)c1 [Compound 45, 6-((1H-1,2,4-Triazol-1-yl)methyl)-3-(difluoromethoxy)-2-(3methoxyphenyl)pyridine] | >238
COc1cccc(-c2nc(Cn3ncnn3)ccc2OC(F)F)c1 [Compound 47, 6-((2H-Tetrazol-2-yl)methyl)-3-(difluoromethoxy)-2-(3methoxyphenyl)pyridine] | >575
COc1ccc(Cc2ccc(CCO)cc2)nc1-c1cccc(OC(F)F)c1 [Compound 53, 2-(4-((6-(3-(Difluoromethoxy)phenyl)-5-methoxypyridin-2-yl)methyl)phenyl)ethan-1-ol] | >2519
COc1ccc(Cc2ccc(CCCO)cc2)nc1-c1cccc(OC(F)F)c1 [Compound 54, 3-(4-((6-(3-(Difluoromethoxy)phenyl)-5-methoxypyridin-2-yl)methyl)phenyl)propan-1-ol] | >621
COc1cccc(-c2nc(Cc3ccc(CCCO)cc3)ccc2OC(F)F)c1 [Compound 56, 3-(4-((5-(Difluoromethoxy)-6-(3-methoxyphenyl)pyridin-2-yl)methyl)phenyl)propan-1-ol] | >420
FC(F)Oc1cccc(-c2nc(Cc3cn[nH]c3)ccc2OCc2ccccc2)c1 [Compound 57] | >61
FC(F)Oc1cccc(-c2nc(Cc3ccncc3)ccc2OCc2ccccc2)c1 [Compound 58, 3-(Benzyloxy)-2-(3-(difluoromethoxy)phenyl)-6-(pyridin-4ylmethyl)pyridine] | >13
FC(F)Oc1cccc(-c2nc(Cn3ccnc3)ccc2OCc2ccccc2)c1 [Compound 59, 6-((1H-Imidazol-1-yl)methyl)-3-(benzyloxy)-2-(3(difluoromethoxy)phenyl)pyridine] | >57
